Source: ChEMBL document CHEMBL3259551, “Novel delta opioid receptor agonists with oxazatricyclodecane structure” (ACS Med Chem Lett, 2014)

Tests used:
[1] = target: T1, Delta-type opioid receptor (Homo sapiens, UniProt P41143); assay: Agonist activity at human delta opioid receptor expressed in CHO cells assessed as [35S]-GTP[gammaS] binding relative to SNC80; format: functional, cell-based
Procedure, shortened: (§1)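 Human MOR, DOR or KOR expressed in CHO cells; [35S]GTPγS binding run in duplicate. Emax is the % of the response to DAMDO for MOR, SNC80 for DOR and U-69,593 for KOR.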

[2] = target: T1, Delta-type opioid receptor; assay: Agonist activity at human delta opioid receptor expressed in HEK293 cells by CellKey method relative to SNC80; format: cell-based
Procedure, shortened: (§2)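 Label-free CellKey impedance biosensor readout of receptor activity in HEK293 cells expressing human MOR, DOR or KOR, run in duplicate. Emax is the % of the response to DAMGO for MOR, SNC80 for DOR and (−)-U-50,488H for KOR.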

[3] = target: T1, Delta-type opioid receptor; assay: Agonist activity at human delta opioid receptor expressed in CHO cells assessed as [35S]-GTP[gammaS] binding; format: functional, cell-based; procedure, shortened: as §1
[4] = target: T2, Mu-type opioid receptor (Homo sapiens, UniProt P35372); assay: Agonist activity at human mu opioid receptor expressed in HEK293 cells by CellKey method; format: cell-based
Procedure, shortened: (§3)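 Label-free CellKey impedance biosensor readout of receptor activity in HEK293 cells expressing human MOR, DOR or KOR, run in duplicate.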

[5] = target: T2, Mu-type opioid receptor; assay: Agonist activity at human mu opioid receptor expressed in CHO cells assessed as [35S]-GTP[gammaS] binding relative to DAMDO; format: cell-based; procedure, shortened: as §1
[6] = organism: Mus musculus; assay: Selectivity ratio of Ki for mouse mu opioid receptor to Ki for mouse delta opioid receptor
[7] = target: T3, Kappa-type opioid receptor (Homo sapiens, UniProt P41145); assay: Agonist activity at human kappa opioid receptor expressed in CHO cells assessed as [35S]-GTP[gammaS] binding; format: functional, cell-based; procedure, shortened: as §1
[8] = target: T3, Kappa-type opioid receptor; assay: Agonist activity at human kappa opioid receptor expressed in CHO cells assessed as [35S]-GTP[gammaS] binding relative to U69593; format: functional, cell-based; procedure, shortened: as §1
[9] = target: T2, Mu-type opioid receptor; assay: Agonist activity at human mu opioid receptor expressed in CHO cells assessed as [35S]-GTP[gammaS] binding; format: cell-based; procedure, shortened: as §1
[10] = target: T1, Delta-type opioid receptor; assay: Agonist activity at human delta opioid receptor expressed in HEK293 cells by CellKey method; format: cell-based; procedure, shortened: as §2
[11] = target: Kappa-type opioid receptor (Cavia porcellus, UniProt P41144); assay: Displacement of [3H]U69593 from kappa opioid receptor in guinea pig cerebellum membrane
Procedure, shortened: (§4)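 Competitive binding run in duplicate. MOR used [3H]DAMGO and DOR used [3H]DPDPE, both on mouse whole-brain membranes without cerebellum. KOR used [3H]U-69,593 on guinea pig cerebellum membranes.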

[12] = target: T2, Mu-type opioid receptor; assay: Agonist activity at human mu opioid receptor expressed in HEK293 cells by CellKey method relative to DAMDO; format: cell-based
[13] = target: Mu-type opioid receptor (Mus musculus, UniProt P42866); assay: Displacement of [3H]DAMGO from mu opioid receptor in mouse whole brain […] membrane; format: tissue-based; procedure, shortened: as §4
[14] = Selectivity ratio of Ki for guinea pig kappa opioid receptor to Ki for mouse delta opioid receptor
[15] = target: Delta-type opioid receptor (Mus musculus, UniProt P32300); assay: Displacement of [3H]DPDPE from delta opioid receptor in mouse whole brain […] membrane; format: tissue-based
Procedure, shortened: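 Competitive binding run in duplicate. MOR used [3H]DAMGO and DOR used [3H]DPDPE, both on mouse whole-brain membranes without cerebellum.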

[16] = target: T3, Kappa-type opioid receptor; assay: Agonist activity at human kappa opioid receptor expressed in HEK293 cells by CellKey method relative to (-)U50488H; format: cell-based; procedure, shortened: as §2
[17] = target: T3, Kappa-type opioid receptor; assay: Agonist activity at human kappa opioid receptor expressed in HEK293 cells by CellKey method; format: cell-based; procedure, shortened: as §3
[18] = system: Mus musculus; assay: Analgesic activity in sc dosed mouse assessed as inhibition of acetic acid-induced writhing treated after 15 mins of acetic acid-challenge; format: functional
Procedure, shortened: (§5)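 Mice dosed subcutaneously, then scored in the acetic acid writhing test and watched for convulsive behaviour. […] taken from the dose–response. Antagonist reversal tested with NTI, β-FNA or nor-BNI. Groups compared against saline-treated mice by one-way ANOVA with Bonferroni's test.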

[19] = system: Mus musculus; assay: Toxicity in mouse assessed as induction of convulsion at 1 to 10 mg/kg, sc; format: organism-based; parameters: dose 1-10 mg/kg, route subcutaneous; conditions: in vivo; procedure, shortened: as §5

T2 sequence (P35372 whole entry): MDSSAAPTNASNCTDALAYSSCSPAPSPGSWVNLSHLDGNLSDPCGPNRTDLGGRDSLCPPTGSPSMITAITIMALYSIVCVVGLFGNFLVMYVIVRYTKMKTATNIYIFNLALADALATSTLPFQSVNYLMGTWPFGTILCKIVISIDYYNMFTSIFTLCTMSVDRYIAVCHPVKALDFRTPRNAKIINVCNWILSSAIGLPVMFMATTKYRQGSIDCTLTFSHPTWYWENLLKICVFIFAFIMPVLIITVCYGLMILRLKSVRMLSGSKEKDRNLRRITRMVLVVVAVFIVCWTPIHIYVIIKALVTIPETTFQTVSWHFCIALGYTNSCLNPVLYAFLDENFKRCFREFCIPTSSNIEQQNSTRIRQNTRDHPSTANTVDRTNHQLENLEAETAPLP
T3 sequence (P41145 whole entry): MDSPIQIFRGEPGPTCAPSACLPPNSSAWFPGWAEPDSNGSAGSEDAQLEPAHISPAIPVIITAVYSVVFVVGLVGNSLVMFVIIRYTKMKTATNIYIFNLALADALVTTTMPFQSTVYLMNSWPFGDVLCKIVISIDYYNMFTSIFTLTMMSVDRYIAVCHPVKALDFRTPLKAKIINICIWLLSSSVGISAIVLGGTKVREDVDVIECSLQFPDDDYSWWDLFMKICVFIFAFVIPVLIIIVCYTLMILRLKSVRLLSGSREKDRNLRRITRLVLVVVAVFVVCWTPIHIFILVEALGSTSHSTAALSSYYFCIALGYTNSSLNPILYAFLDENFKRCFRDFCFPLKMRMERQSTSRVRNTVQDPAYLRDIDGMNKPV
T1 sequence (P41143 whole entry): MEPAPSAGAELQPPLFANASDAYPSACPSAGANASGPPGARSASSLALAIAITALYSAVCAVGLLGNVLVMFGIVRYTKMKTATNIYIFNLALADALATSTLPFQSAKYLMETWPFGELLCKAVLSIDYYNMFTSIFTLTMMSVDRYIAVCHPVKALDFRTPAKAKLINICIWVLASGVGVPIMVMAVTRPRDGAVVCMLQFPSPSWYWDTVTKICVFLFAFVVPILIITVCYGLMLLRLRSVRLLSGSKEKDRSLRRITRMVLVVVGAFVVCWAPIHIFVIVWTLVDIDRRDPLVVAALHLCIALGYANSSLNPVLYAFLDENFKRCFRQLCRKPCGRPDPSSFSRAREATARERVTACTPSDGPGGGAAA
Chain of Delta-type opioid receptor (Mus musculus, UniProt P32300) (P32300 whole entry): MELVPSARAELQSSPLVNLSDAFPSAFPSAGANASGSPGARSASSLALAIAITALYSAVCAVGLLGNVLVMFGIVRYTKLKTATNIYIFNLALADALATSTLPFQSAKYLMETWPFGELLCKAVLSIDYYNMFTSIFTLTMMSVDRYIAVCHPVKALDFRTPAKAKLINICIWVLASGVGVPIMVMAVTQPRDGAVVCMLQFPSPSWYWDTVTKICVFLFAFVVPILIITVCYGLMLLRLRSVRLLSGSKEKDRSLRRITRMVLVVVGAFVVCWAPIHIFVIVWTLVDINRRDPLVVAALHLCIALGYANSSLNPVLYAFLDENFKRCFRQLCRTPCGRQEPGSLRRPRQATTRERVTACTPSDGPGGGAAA
Chain of Mu-type opioid receptor (Mus musculus, UniProt P42866) (P42866 whole entry): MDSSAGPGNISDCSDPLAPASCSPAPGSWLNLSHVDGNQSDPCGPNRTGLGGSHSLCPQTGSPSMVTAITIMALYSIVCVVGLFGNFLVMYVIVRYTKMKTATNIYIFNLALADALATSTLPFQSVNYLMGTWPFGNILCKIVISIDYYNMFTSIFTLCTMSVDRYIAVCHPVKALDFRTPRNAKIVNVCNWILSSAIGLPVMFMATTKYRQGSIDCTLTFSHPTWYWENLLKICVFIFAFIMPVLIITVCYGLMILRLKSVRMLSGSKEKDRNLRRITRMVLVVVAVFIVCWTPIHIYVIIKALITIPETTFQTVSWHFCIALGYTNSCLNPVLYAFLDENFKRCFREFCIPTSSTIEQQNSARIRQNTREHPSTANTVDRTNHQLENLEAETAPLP
Chain of Kappa-type opioid receptor (Cavia porcellus, UniProt P41144) (P41144 whole entry): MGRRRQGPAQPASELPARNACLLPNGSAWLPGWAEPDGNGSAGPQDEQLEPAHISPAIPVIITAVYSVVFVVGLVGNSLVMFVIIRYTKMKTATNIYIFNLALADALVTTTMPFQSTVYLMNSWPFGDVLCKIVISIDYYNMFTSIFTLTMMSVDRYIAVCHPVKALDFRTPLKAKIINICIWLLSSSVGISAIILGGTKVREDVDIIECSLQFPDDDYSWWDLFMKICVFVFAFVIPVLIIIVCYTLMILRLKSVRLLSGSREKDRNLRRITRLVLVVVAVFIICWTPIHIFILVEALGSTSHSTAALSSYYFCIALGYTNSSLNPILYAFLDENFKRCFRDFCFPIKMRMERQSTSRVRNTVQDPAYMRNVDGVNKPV

| Structure (SMILES) | Emax [1] [%] | Emax [2] [%] | EC50 [3] [nM] | EC50 [4] [nM] | Emax [5] [%] | Ratio Ki [6] | EC50 [7] [nM] | Emax [8] [%] | EC50 [9] [nM] | EC50 [10] [nM] | Ki [11] [nM] | Emax [12] [%] | Ki [13] [nM] | Ratio Ki [14] | Ki [15] [nM] | Emax [16] [%] | EC50 [17] [nM] | inhibition [18] | ED50 ([18]; 0.25 h) [mg/kg] | Activity [19] |
| --- | --- | --- | --- | --- | --- | --- | --- | --- | --- | --- | --- | --- | --- | --- | --- | --- | --- | --- | --- | --- |
| C=CCN1CC[C@@]23c4c5ccc(O)c4OCO[C@]46CC[C@@]2(O[C@H](C(=O)N4Cc2ccccc2)[C@H]63)[C@H]1C5 | 94.6 | 77.2 | 6.5 | 5.1 | 5.4 | 55.8 | 231 | 74 | 2.7 | 2 | 56.6 | 11.3 | 68.4 | 46.2 | 1.23 | – | – | – | – | – |
| O=C1[C@H]2O[C@@]34CC[C@@]5(OCOc6c(O)ccc7c6[C@@]3(CCN(CC3CC3)[C@@H]4C7)[C@H]25)N1c1ccccc1 | 118 | 123 | 0.98 | 1.2 | 25.6 | 8.6 | 6.5 | 42.9 | 9 | 0.39 | 1.69 | 8.8 | 4.61 | 3.2 | 0.534 | 80.4 | 1.2 | – | – | – |
| O=C1[C@H]2O[C@@]34CC[C@@]5(OCOc6c(O)ccc7c6[C@@]3(CCN(CC3CC3)[C@@H]4C7)[C@H]25)N1CCc1ccccc1 | 103 | 90.6 | 0.41 | 5.2 | 19.7 | 1.5 | 3.9 | 51.2 | 2.1 | 0.62 | 1.94 | 4.8 | 1.75 | 1.7 | 1.16 | 75.8 | 2.4 | – | – | – |
| O=C1[C@H]2O[C@@]34CC[C@@]5(OCOc6c(O)ccc7c6[C@@]3(CCN(CCc3ccccc3)[C@@H]4C7)[C@H]25)N1Cc1ccccc1 | 115 | 108 | 9.2 | 639 | 83 | 17.7 | – | – | 2.3 | 20.5 | 588 | 40.2 | 45.9 | 227 | 2.59 | 22.6 | 12500 | – | – | – |
| CC(C)CN1CC[C@@]23c4c5ccc(O)c4OCO[C@]46CC[C@@]2(O[C@H](C(=O)N4Cc2ccccc2)[C@H]63)[C@H]1C5 | 96.4 | 130 | 15.6 | 400 | 8.4 | 26.6 | 760 | 65.6 | 223 | 140 | 119 | 12.2 | 186 | 17 | 7 | 57.9 | 333 | – | – | – |
| COc1ccc2c(c1O)[C@]13CCN(CC4CC4)[C@H](C2)[C@]12CC[C@]1(O)[C@H]3[C@H](O2)C(=O)N1Cc1ccccc1 | – | – | – | – | – | 0.27 | – | – | – | – | 248 | – | 47.7 | 1.4 | 175 | – | – | – | – | – |
| CN1CC[C@@]23c4c5ccc(O)c4OCO[C@]46CC[C@@]2(O[C@H](C(=O)N4Cc2ccccc2)[C@H]63)[C@H]1C5 | 112 | 138 | 11 | 1350 | 110 | 12 | 478 | 83.6 | 113 | 141 | 200 | 36.1 | 23.3 | 103 | 1.94 | 79.2 | 307 | Dose-dependent effect | 5.26 | Non-toxic |
| C=CCN1C[C@H](C)N([C@H](c2ccc(C(=O)N(CC)CC)cc2)c2cccc(OC)c2)C[C@H]1C [SNC-80] | – | – | – | – | – | – | – | – | – | – | > 1000 | 6.8 | 695 | – | – | 5.9 | – | – | – | – |
| O=C1[C@H]2O[C@@]34CC[C@@]5(OCOc6c(O)ccc7c6[C@@]3(CCN(CC3CC3)[C@@H]4C7)[C@H]25)N1Cc1ccccc1 | 92.8 | 88.7 | 1.1 | 1.8 | 13.7 | 10 | 80.5 | 69.1 | 2.8 | 1.54 | 5.14 | 9.6 | 3.14 | 16.4 | 0.313 | 50.5 | 39.8 | – | – | – |
